Assay results as given in ChEMBL document CHEMBL4680079, “Discovery of a Quinoline-4-carboxamide Derivative with a Novel Mechanism of Action, Multistage Antimalarial Activity, and Potent in Vivo Efficacy” (J Med Chem, 2016).
pEC50: −log10 of the molar value. Values after ≈ are worked out from the molar mass of the structure shown.

How the values were obtained:
[1] = Protein binding in CD1 mouse plasma measured after 5 hr by UPLC-MS/MS analysis based equilibrium dialysis method; type: ADME, cell-free; settings: CD1, mouse, read-out: PPB (converted)
In short: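 Equilibrium dialysis of female CD1 mouse plasma spiked at 10 μg/mL (12-14 kDa membrane) against isotonic buffer for 5 h at ~37°C with shaking. Unbound fraction taken as the buffer/plasma peak-area ratio by UPLC-MS/MS. n=6 replicates, run in triplicate.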

[2] = tested on: Plasmodium yoelii; test: Antiplasmodial activity against Plasmodium yoelli liver stage forms; type: functional, organism-based
[3] = tested on: Plasmodium berghei; test: Antiplasmodial activity against Plasmodium berghei infected in NMRI mouse assessed as reduction in parasitemia at 3 mg/kg, po QD for 4 days; type: functional; parameters: scale not given: the % may be the effect or the level left; settings: time 4 day
In short: (§1)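 Female NMRI mice (n=3 per group, randomized, not blinded) infected with GFP-transfected P. berghei ANKA. Oral dosing once daily for 4 days in 10% DMSO/40% PEG400/50% water or HPMC suspension vehicle. Parasitaemia measured by flow cytometry on blood collected 96 h after infection. Mice watched for toxicity over 4 h post-dose each day.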

[4] = Tmax in NMRI mouse at 3 mg/kg, po administered as gavage by UPLC-MS/MS analysis; type: ADME, organism-based; settings: in vivo
[5] = Tmax in Sprague-Dawley rat at 5 mg/kg, po administered via gavage by UPLC-MS/MS analysis; type: ADME, organism-based; settings: in vivo
In short: (§2)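 Male Sprague Dawley rats (n=3) gavaged with a solution at 5 mg free base/kg (10 mL/kg; 0.5% w/v HPMC, 0.4% v/v Tween 80, 0.5% v/v benzyl alcohol). Blood sampled at 5, 15, 30 min and 1, 2, 4, 6, 8, 24, 30, 48 h, diluted with two volumes water, analysed by UPLC-MS/MS.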

[6] = tested on: Plasmodium falciparum; test: Antiplasmodial activity against chloroquine-sensitive Plasmodium falciparum 3D7 infected in human red blood cells assessed as growth inhibition by SYBR Green fluorescence assay; type: functional, organism-based, RBC; settings: 3D7, Erythrocyte
In short: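 P. falciparum 3D7 grown in 5% human red cells in RPMI 1640 (pH 7.3) with 0.5% Albumax II, hypoxanthine and gentamicin at 37°C under 1% O₂/3% CO₂. Growth measured by SYBR green fluorescence (ex 485/em 528 nm), with mefloquine as assay control. EC50 calculated.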

[7] = tested on: Plasmodium falciparum; test: Antiplasmodial activity against drug resistant Plasmodium falciparum K1 by [3H]hypoxanthine incorporation assay; type: functional, organism-based
In short: (§3)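 Strains (K1, W2, 7G8, TM90C2A, D6, V1/S resistant; NF54 sensitive) cultured by the Trager and Jensen method; EC50 determined in vitro from [3H]hypoxanthine incorporation.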

[8] = Cmax in Sprague-Dawley rat at 5 mg/kg, po administered via gavage by UPLC-MS/MS analysis; type: ADME, organism-based; parameters: route oral, dose 5 mg/kg; settings: in vivo; in short: as §2
[9] = tested on: Plasmodium falciparum; test: Antiplasmodial activity against drug resistant Plasmodium falciparum W2 by [3H]hypoxanthine incorporation assay; type: functional, organism-based; in short: as §3
[10] = Half-life in NMRI mouse at 1 mg/kg, iv administered as bolus dose by UPLC-MS/MS analysis; type: ADME, organism-based; settings: in vivo
[11] = tested on: Plasmodium berghei; test: Antiplasmodial activity against Plasmodium berghei ANKA infected in NMRI mouse assessed as reduction in parasitemia at 30 mg/kg, po QD for 4 days; type: functional; parameters: scale not given: the % may be the effect or the level left; settings: time 4 day; in short: as §1
[12] = Cmax in NMRI mouse at 3 mg/kg, po administered as gavage by UPLC-MS/MS analysis; type: ADME, organism-based; parameters: route oral, dose 3 mg/kg; settings: in vivo
[13] = Oral bioavailability in Sprague-Dawley rat at 3 mg/kg administered via gavage by UPLC-MS/MS analysis; type: ADME, organism-based; settings: in vivo
In short: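 Oral gavage solution, 3 mg free base/kg (10 mL/kg; 0.5% w/v HPMC, 0.4% v/v Tween 80, 0.5% v/v benzyl alcohol), given to male Sprague Dawley rats (n=3). Blood taken at 5, 15, 30 min and 1, 2, 4, 6, 8, 24, 30 h, mixed with two volumes water, analysed by UPLC-MS/MS.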

[14] = Kinetic aqueous solubility of the compound by laser nephelometry; type: physicochemical; settings: read-out: Kinetic_solubility
In short: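 Kinetic solubility measured by laser nephelometry. DMSO serial dilutions diluted into water to give final 100–5 μg/mL at 1.0% DMSO. Read immediately, in triplicate aliquots.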

[15] = Oral bioavailability in NMRI mouse at 10 mg/kg administered via gavage by UPLC-MS/MS analysis; type: ADME, organism-based; settings: in vivo
In short: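 Female NMRI mice (n=3) dosed by oral gavage as a solution at 10 mg free base/kg (10 mL/kg; vehicle 5 or 10% DMSO, 40% PEG400). Blood levels measured by UPLC-MS/MS. Parameters derived from the blood concentration-time curve.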

[16] = Intrinsic clearance in CD1 mouse liver microsomes at 0.5 uM in presence of NADPH incubated upto 30 mins by UPLC-MS/MS analysis; type: ADME, Microsome; settings: 0.5 h
In short: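 Compound at 0.5 μM incubated with female CD1 mouse, male Sprague-Dawley rat or pooled human liver microsomes (0.5 mg/mL, 50 mM potassium phosphate, pH 7.4). Reaction started with excess NADPH. Samples taken at 0-30 min, quenched in acetonitrile, analysed by UPLC-MS/MS. Verapamil used as control, single time course.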

Question: Which fraction unbound at 5 h [1] does the source give for O=C(NCCN1CCCC1)c1cc(-c2ccc(CN3CCOCC3)cc2)nc2ccc(F)cc12 [CABAMIQUINE] here?
Answer: 0.37

Question: And the pEC50 [2]?
Answer: 9.00

Question: And the Activity [3]?
Answer: 99.9%

Question: What about the Tmax [4] of the same compound?
Answer: 1 h

Question: What about the Tmax [5] of the same compound?
Answer: 4 h

Question: And the pEC50 [6]?
Answer: 9.00

Question: What about the pEC50 [7] of the same compound?
Answer: 9.40

Question: What about the Cmax [8] of the same compound?
Answer: 180 ng/mL

Question: What about the pEC50 [9] of the same compound?
Answer: 9.40

Question: What about the t1/2 [10] of the same compound?
Answer: 16 h

Question: What about the Activity [11] of the same compound?
Answer: 99.9%

Question: And the Cmax [12]?
Answer: 90 ng/mL

Question: What about the bioavailability [13] of the same compound?
Answer: 84%

Question: What about the solubility kinetic [14] of the same compound?
Answer: 216 µM (≈ 99.9 µg/mL)

Question: And the bioavailability [15]?
Answer: 74%

Question: What about the CLH [16] of the same compound?
Answer: < 0.5 mL/min/g
